Assay results as given in PubChem BioAssay AID871 (The Scripps Research Institute Molecular Screening Center, 2007).
Among all 190,000 compounds or so, about 1,800 (0.95%) were called active. This is one part of a sample in which actives are shown more often than they occur.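 The calls were made as follows: active = activation above the screen-wide mean of compound activation plus 3 SD (cut at about 130% in these data); inactive = the rest.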

Test: IL-6 driven STAT3 reporter potentiators, primary screen, U3A cells, luciferase, luminescence, MLSCN library (AID 871);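 also: 0% = background luminescence of wells with medium and substrate only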
Conditions: IL-6 STAT3-luciferase reporter, at 5.6 µM, active compounds read high, 100% = signal with IL-6 EC80 alone
Summary of the method: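 Material: STAT3-luciferase reporter U3A cells; Probe or stimulus: IL-6 (33 ng/mL); Incubation: compound pre-incubation 1 h before IL-6, then 6 h stimulation at 37 °C; Technique: luminescence from STAT3-driven luciferase reporter; Evaluation: % activation versus median of IL-6-stimulated wells; Controls: IL-6-only high control.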

| Compound | activation (% of control) |
| --- | --- |
| Cc1c(-c2ccccc2)n[nH]c1C(=O)N=Nc1c(O)[nH]c2ccccc12 | 84.5% (inactive) |
| Cn1cccc1C(=O)Nc1nccs1 | 140% (active) |
| COc1ccccc1C(=O)NNC(=O)c1ccc(NC(=O)c2ccccc2)cc1 | 134% (active) |
| O=C(NCC1CCCCC1)c1cc(S(=O)(=O)N2CCCCC2)ccc1N1CCOCC1 | 104% (inactive) |
| CSc1ccccc1C(=O)NCc1ccccc1 | 108% (inactive) |
| O=C(COc1ccccc1Cl)Nc1ccc(C(=O)c2ccc(C(=O)O)cc2)cc1 | 85.3% (inactive) |
| O=C(CCNC(=O)c1ccc([N+](=O)[O-])cc1)Nc1ccccc1N1CCOCC1 | 104% (inactive) |
| NC(=O)c1ccc(NC(=O)COC(=O)C(Cc2ccccc2)NC(=O)c2ccccc2)cc1 (configuration not stated) | 92.8% (inactive) |
| COc1ccc2nc(/N=C(\N)NC(=O)Nc3ccccc3)nc(C)c2c1 | 100% (inactive) |
| CN(Cc1cccs1)C(=O)Cc1c[nH]c2ccccc12 | 86% (inactive) |
| Cc1cccc(/C=N/NC(=O)CNc2cccc3ccccc23)n1 | 114% (inactive) |
| COc1ccccc1N1CCN(C(=O)c2cc(-c3ccc(Cl)c(Cl)c3)on2)CC1 | 91.7% (inactive) |
| COc1ccc(NC(=O)C(=O)NCC(=O)Nc2cccc(C(F)(F)F)c2)cc1 | 98.3% (inactive) |
| Cc1cc(C(=O)NNC(=S)Nc2ccccc2C)cs1 | 100% (inactive) |
| CC1=NNC(=O)C1CCC(=O)N/N=C\c1ccc(Cl)c(Cl)c1 (configuration not stated) | 108% (inactive) |
| Cc1ccc(Cl)cc1NC(=S)N(CCN(C)C)Cc1cccs1 | 96.1% (inactive) |
| Cc1ccc(NC(=O)c2sc3nc(N)c(C#N)cc3c2N)cc1 | 100% (inactive) |
| Cc1cccc(Nc2nc3c(S(=O)(=O)c4ccccc4)nnn3c3ccccc23)c1C | 105% (inactive) |
| COc1ccc(C2C(C(C)=O)=C(O)C(=O)N2c2nccs2)cc1 (configuration not stated) | 134% (active) |
| Cn1nnnc1NCc1ccc(Cl)c(Cl)c1 | 101% (inactive) |
| C/C(=N\NC(=O)CSc1nc2ccccc2c(=O)n1-c1ccccc1C)c1cccs1 | 105% (inactive) |
| Cc1ccccc1NC(=O)CNc1ccccc1N1CCCCC1 | 101% (inactive) |
| O=C(c1cn2ccccc2n1)N1CCc2c([nH]c3ccccc23)C1c1ccccn1 (configuration not stated) | 105% (inactive) |
| CCOC(=O)c1cnc2c(c(C)nn2CC)c1Cl | 107% (inactive) |
| Cc1nc(C)c(C(=O)Nc2ccc(C)c(F)c2)o1 | 92.3% (inactive) |

| Compound | activation (% of control) |
| --- | --- |
| CC(C)CCN1C(=O)c2ccc(C(=O)Nc3cccc(S(N)(=O)=O)c3)cc2C1=O | 93.1% (inactive) |
| CCCS(=O)(=O)Nc1c(C(=O)O)[nH]c2ccccc12 | 184% (active) |
| O=[N+]([O-])c1ccc(N2CCN(S(=O)(=O)c3ccc4ccccc4c3)CC2)cc1NCc1ccco1 | 154% (active) |
| CCc1ccc2ncc(C(=O)c3ccccc3)c(N3CCOCC3)c2c1 | 110% (inactive) |
| COc1ccccc1N1CCN(C(=O)c2cc3c(-c4ccc(Cl)cc4)nn(C)c3s2)CC1 | 146% (active) |
| COc1cc(/C=N/Nc2ccc(C)cc2)cc(Br)c1O | 115% (inactive) |
| Nc1ccc(OCC(O)C[n+]2ccc(CCS(=O)(=O)[O-])cc2)cc1 (configuration not stated) | 101% (inactive) |
| c1ccc(-c2nnc(SCc3nc4ccccc4[nH]3)o2)cc1 | 109% (inactive) |
| Cc1ccc(-c2csc(NNC(=O)c3ccccc3)n2)cc1 | 101% (inactive) |
| Cc1ccc(C(=O)N/C(=C/c2ccco2)C(=O)NCCc2c[nH]c3ccccc23)cc1C | 134% (active) |
| O=Cc1ccc(OCc2cn3ccccc3n2)cc1 | 101% (inactive) |
| CC(C)COP(=O)(c1ccc(N(C)C)cc1)C(Nc1ccccc1)c1cccnc1 (configuration not stated) | 106% (inactive) |
| Cn1nc(C(F)(F)F)c2cc(C(=O)N3CCOCC3)sc21 | 105% (inactive) |
| CCCC(=O)Nc1c(O)c2ccccc2[nH]c1=O | 101% (inactive) |
| S=C(NCCc1ccccc1)N1CCn2cccc2C1c1ccncc1 (configuration not stated) | 103% (inactive) |
| c1ccc(-c2cn3cccnc3n2)cc1 | 91.9% (inactive) |
| Cc1c(Cl)cnc(NC(=O)COC(=O)c2ccc(S(=O)(=O)NCc3ccco3)cc2)c1Cl | 103% (inactive) |
| O=C(NNC1=C(C(=O)C(F)(F)F)CCC1)c1ccncc1 | 95.6% (inactive) |
| Cc1ccc(-n2cnc3ncnc(-c4ccccc4)c32)cc1 | 94.7% (inactive) |
| CCSc1nnc(-c2cc3c(s2)-c2ccccc2CC3)o1 | 173% (active) |
| COc1ccc(OC)c(S(=O)(=O)Nc2ccccc2F)c1 | 96.8% (inactive) |
| COc1ccccc1-c1nnc(SCC(=O)Nc2ccccc2)o1 | 91.3% (inactive) |
| CC(C)OCCCNC(=S)N1CCC(C(=O)c2ccc3c(c2)OCCO3)CC1 | 102% (inactive) |
| COc1nc(N=C(N)N)nc2c(C)cccc12 | 172% (active) |
| CSc1nc(N(C)NC(=O)c2cccc(C)c2)c2ccccc2n1 | 139% (active) |

| Compound | activation (% of control) |
| --- | --- |
| CCOC(=O)N1CCN(Cc2nc3ccc([N+](=O)[O-])cc3c(=O)n2-c2cccc(OC)c2)CC1 | 83.3% (inactive) |
| O=C(Nc1ccc2cn[nH]c2c1)c1ccc(S(=O)(=O)N2CCOCC2)cc1 | 135% (active) |
| OC(COc1ccc2ccccc2c1)Cn1cncn1 (configuration not stated) | 97.5% (inactive) |
| Cc1cc(OC(=O)c2ccccc2)c([N+](=O)[O-])c(=O)[nH]1 | 106% (inactive) |
| COc1cccc(C(=O)Oc2cc(C)[nH]c(=O)c2[N+](=O)[O-])c1 | 101% (inactive) |
| O=C(Nc1nnc(C2CC2)s1)C1=NN(C2CCS(=O)(=O)C2)C(=O)CC1 (configuration not stated) | 103% (inactive) |
| O=C(c1ccc2ccccc2n1)N1CCN(c2ccccc2Cl)CC1 | 135% (active) |
| CC1(C)C=C2[C@H]3CC[C@@H]4[C@@]5(C)CCC(=O)C(C)(C)[C@@H]5CC[C@@]4(C)[C@]3(C)CC[C@@]2(C(=O)O)CC1 | 99.9% (inactive) |
| O=C(/C=C/c1ccccc1)Nc1nnc(SCC(=O)c2ccc3ccccc3c2)s1 | 104% (inactive) |
| C=CCn1c(C)cc(C2=NNC(=NCC)SC2)c1C | 8.94% (inactive) |
| Cc1cc(O)ccc1-c1cnc2ccccc2n1 | 102% (inactive) |
| COC(=O)c1c(-c2cccs2)csc1NC(=O)CSc1ncnc2sc(C)c(C)c12 | 93.1% (inactive) |
| CC(=O)n1c(C=Nc2ccccc2)c(O)c2ccccc21 | 134% (active) |
| CN(C)S(=O)(=O)c1cc(NC(=O)CN2C(=O)NC3(CCCc4ccccc43)C2=O)ccc1Cl (configuration not stated) | 105% (inactive) |
| CSCCC(NC(=O)COc1ccccc1)C(=O)OCC(=O)c1cc2ccccc2o1 (configuration not stated) | 116% (inactive) |
| COc1ccc(Cl)cc1N(CC(=O)N1CCCCC1)S(C)(=O)=O | 99% (inactive) |
| CC(=O)Nc1ccc(Nc2c3ccccc3nc3ccccc23)cc1 | 218% (active) |
| COc1ccc([N+](=O)[O-])cc1C1NN=C(c2cccc3ccccc23)S1 (configuration not stated) | 139% (active) |
| O=C(CCC(=O)NNc1nc2ccccc2c2nc(-c3ccccc3)nn12)NCCCN1CCCC1=O | 112% (inactive) |
| COc1ccc(CC(=O)N[C@@H](CCSC)c2nc3ccccc3[nH]2)cc1 | 96.5% (inactive) |
| COc1ccc2nc(Nc3nc4cc5c(cc4s3)OCCO5)sc2c1 | 93.3% (inactive) |
| CC(C)CNC(=O)/C=C/C(=O)O | 103% (inactive) |
| O=[N+]([O-])c1cccc(Nc2c3ccccc3nc3ccccc23)c1 | 109% (inactive) |
| CC1CCc2sc(C(=O)N/N=C/C3CCCCC3)cc2C1 (configuration not stated) | 103% (inactive) |
| Cc1nccn1CCCNC(=O)CC1C(=O)NCCN1Cc1ccc(Cl)c(F)c1 (configuration not stated) | 100% (inactive) |

| Compound | activation (% of control) |
| --- | --- |
| Cc1ccc(S(=O)(=O)C(C#N)c2nc3ccccc3nc2N2CCCC2)cc1C (configuration not stated) | 92.7% (inactive) |
| O=C(C1CCN(S(=O)(=O)Cc2ccccc2)CC1)N1CCCc2ccccc21 | 136% (active) |
| COc1ccc(C(=O)Nc2ccccc2C(=O)N/N=C/c2ccccc2OC)cc1 | 105% (inactive) |
| Fc1cc(F)c2nc(Nc3nc4c(F)cccc4s3)sc2c1 | 129% (inactive) |
| COCC(=O)N=Nc1c(O)[nH]c2ccccc12 | 92.2% (inactive) |
| O=C(O)CSCc1nc2ccccc2s1 | 144% (active) |
| Cc1ccc(N=Nc2c(C)[nH]n(-c3ccccc3)c2=O)cc1 | 147% (active) |
| COc1ccc(OC(C)C(=O)NCCc2nc3ccccc3[nH]2)cc1 (configuration not stated) | 98.1% (inactive) |
| Clc1cccc(-c2nc3nc4ccccc4nc3n2Cc2ccco2)c1 | 135% (active) |
| CC(C)(C)N(Cc1ccccc1)C(=O)COC(=O)CCc1c[nH]c2ccccc12 | 87.1% (inactive) |
| O=C1NC2(CCCCCC2)C(=O)N1CCS(=O)(=O)Oc1ccccc1 | 104% (inactive) |
| CCCc1nnc(SCC(=O)N2C(C)CCCC2C)n1CC (configuration not stated) | 105% (inactive) |
| CCCC(=O)N1CCc2[nH]c3ccccc3c2C1 | 99.4% (inactive) |
| NC(=O)CC[C@@H]1NC(=O)[C@H](CO)NC(=O)c2cc([N+](=O)[O-])cc(I)c2NCC[C@@H](C(N)=O)NC1=O | 95.5% (inactive) |
| COc1ccc(COC(=O)N/N=C(\C)CC(=O)Nc2ccc(Cl)cc2)cc1 | 101% (inactive) |
| O=C(O)CS/C(=C\c1ccc(F)cc1)c1nc2ccccc2s1 | 136% (active) |
| CCCC(C)C(=O)OCC(=O)Nc1c(Br)cc(C)cc1Br (configuration not stated) | 102% (inactive) |
| O=C(c1ccncc1)N1CCN(c2ccc3ccccc3n2)CC1 | 90% (inactive) |
| COc1cccc(NC(=S)NCc2ccccn2)c1 | 106% (inactive) |
| CCN(Cc1cc2cc(C)ccc2[nH]c1=O)S(=O)(=O)c1ccccc1 | 91.2% (inactive) |
| Fc1ccc(CSc2nnc(-c3cc4c(s3)-c3ccccc3CC4)o2)cc1 | 117% (inactive) |
| O=C(O)c1ccc(/C=N/NC(=S)NCc2ccccc2)cc1 | 96.6% (inactive) |
